Data published in ChEMBL document CHEMBL4513216, “Probing the Open Global Health Chemical Diversity Library for Multistage-Active Starting Points for Next-Generation Antimalarials” (ACS Infect Dis, 2020).

assay: Toxicity liver stage against HepG2, at 10uM; format: cell-based; design: test concentration 10 uM, cell line HepG2-A16-CD81EGFP; details: human, HepG2-A16-CD81EGFP cells; read-out: INHIBITION
How it was run: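 Uninfected HepG2-A16-CD81EGFP cells, 3 × 10^3 per well, 1536-well, plated on prespotted compound at 10 μM final, parasite-free screening media added to match infected plates; puromycin 10 μM positive, DMSO 0.5% negative; run in parallel with 48 h PbLuc assay at 37 °C, 5% CO2; viability by CellTiter-Glo luminescence, normalized to controls.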

SMILES | cytotoxicity at 10 µM [%]
CCN(Cc1nc2c(cnn2C)c(=O)[nH]1)c1cccc(C)c1 | -7.09
c1cncc(-n2cnnc2CC2CCNCC2)c1 | -20.1
CCc1nc(NC(=O)NCCc2cccc(C)n2)nn1C | 2.48
Cc1nn(C)c(C)c1C1CCCN1CCCc1nc2ccccc2o1 (stereo not given) | -4.3
COc1cccc(-c2noc(-c3ccc(NCCCN)nc3)n2)c1OC | -1.43
NC(=O)C1CN(C(=O)c2ccc(F)cc2)CCN1CCc1ccccc1 (stereo not given) | 2.77
CN(C)CCN(C)c1ccc(-c2nc(COc3ccccc3)no2)cn1 | 4.35
Cc1ccc(C(=O)N2CCCN(Cc3cscn3)CC2)o1 | -10.6
O=C1NC(c2ccccc2)=N[C@@]12CC[C@@H]1CN(Cc3ccoc3)C[C@@H]12 | 5.22
Cc1ccccc1N1CCN(C(=O)c2ncc(F)cc2F)C(C)C1 (stereo not given) | 11.4
CNc1nc(C(=O)N2CCN(c3cc(C)nc(C)c3)CC2)cs1 | 3.78
N#Cc1ccc(NCCCOCC2CCCO2)c(F)c1 (stereo not given) | 0.536
COc1ccccc1CNC(=O)C(C)n1cc2c(n1)c(C)nn2C (stereo not given) | 1.61
O=S(=O)(CCc1ccccc1)Cc1nc(C2CC2)no1 | 1.03
Cc1cc(C(=O)Nc2ccc(-c3nnc(N(C)C)o3)cc2)oc1C | 0.11
CN1C[C@@H](NC(=O)c2ccccc2)C[C@H]1c1nc(-c2cnccn2)no1 | 9.68
CNc1cc(C2CCCN(Cc3ccccc3OCC(=O)O)C2)ccn1 (stereo not given) | -24.8
Cc1ccc(N2CCO[C@H]3CN(Cc4cccnc4)C[C@H]32)nn1 | -81.3
COc1ccccc1CN1C(=O)O[C@@H]2CN(CC3CC3)C[C@@H]21 | 1.35
O=C(NCc1nncn1-c1ccccc1)C1CCCC1 | -11.5
CC(C)n1cc(CN2CCCN(C(=O)C3CCOC3)CC2)cn1 (stereo not given) | -8.45
COCCN1CCCC1c1nccnc1Nc1nc(C)cs1 (stereo not given) | 6.02

SMILES | cytotoxicity at 10 µM [%]
Clc1cccc(-n2cnnn2)c1N1CCCCC1 | 17.4
C[C@@H]1CN(C(=O)c2cn(CCN3CCCCC3)nn2)C[C@H](C)O1 | 4.89
Cc1cc(N(C)C)nc(N(C)Cc2csc(C)n2)n1 | 7.06
Cc1n[nH]c(C)c1NC(=O)CN1CCCC1c1noc(C(C)C)n1 (stereo not given) | 6.45
CC(=O)c1c(F)cccc1N1CCC(Cc2cccnc2)CC1 | 43.6
FC(F)Oc1ccc(CNCc2cc(Br)c3c(c2)OCO3)cc1 | 35.1
O=c1[nH]c2cn(-c3cccc(Cl)c3)c(=O)n2[nH]1 | 1.35
Cc1ccoc1C(=O)N1C[C@@H]2COC[C@]2(CNS(C)(=O)=O)C1 | -1.14
CC(C)n1nc(CNc2ncccn2)c2c1CN(C1CCOCC1)CC2 | -129
N#CCCCOc1cccnc1NC(=O)CC1CCCCC1 | 21.9
Cn1ccc(C(=O)N2CCCC(n3cncn3)C2)cc1=O (stereo not given) | -2.43
CCN(Cc1nc2c(cnn2C)c(=O)[nH]1)c1ccc(F)cc1 | -1.67
O=C(NCc1cc(F)cc(Br)c1)C1(O)CCSCC1 | 3.6
COc1c(CNCc2cccc(CN3CCOCC3)c2)c(C)nn1C | 11.1
c1ncn(CC2CCCN(Cc3nc(-c4ccoc4)no3)C2)n1 (stereo not given) | -1.43
Cc1cccc(O[C@H]2COCCN(Cc3sc(C)nc3C)C2)n1 | -1.5
Cc1cc(NC(=O)C(C)Oc2ccc3c(c2)OCO3)no1 (stereo not given) | -5.08
Cc1nc(C)n(C2CCCN(C(=O)CCn3ccnn3)C2)n1 (stereo not given) | -0.649
COC1COC2(CCN(CC3CCOCC3)CC2)C1 (stereo not given) | -110
CN1CCN(c2ccccc2CNC(=O)Cc2cccc(F)c2)CC1 | -6.29
O=S1(=O)NCC2(CCN(c3ncccn3)CC2)COc2ccccc21 | -1.34
CN(C)[C@@H]1CCN(c2ncc(F)cn2)[C@H]1Cc1cccnc1 | 2.53

SMILES | cytotoxicity at 10 µM [%]
Cc1nc(CN(C)C2CCN(CCCOc3ccccc3)C2)no1 (stereo not given) | -9.26
CC(=O)N(C)Cc1ncn2c1CN(C(=O)CC1CC1)CCC2 | -110
COCCN1C(=O)CC(c2cccnc2)C12CCN(C)CC2 (stereo not given) | -97.6
Cc1c[nH]nc1C1CCCN1Cc1nccn1C (stereo not given) | -3.34
CC(C)NC(=O)c1ccc2nnc(C3CCN(S(C)(=O)=O)C3)n2c1 (stereo not given) | 3.5
CN1C(=O)C2(CC(=O)Nc3c2cnn3C(C)(C)C)c2c(Cl)cccc21 (stereo not given) | 3.41
CC(c1cccc(-c2nccn2CCc2cn[nH]c2)c1)N(C)C (stereo not given) | -4.83
O=C(c1c[nH]c(=O)[nH]c1=O)N1CCCC(c2nccn2CC2CCC2)C1 (stereo not given) | -3.67
COC1CCCOC12CCN(C(=O)NCCc1cccs1)CC2 (stereo not given) | 1.03
CN1CC2(CCCN(Cc3cccc(Oc4ccccc4)c3)C2)OC1=O (stereo not given) | 5.09
CS(=O)(=O)N1Cc2nccn2CC(CNC(=O)c2cccnc2)C1 (stereo not given) | -143
CCn1nc2c(cc1=O)CN(Cc1nc(-c3ccsc3)no1)CC2 | -17.1
Cn1ccnc1CN1C(=O)CO[C@H]2CN(Cc3ccc(F)c(F)c3)C[C@H]21 | -2.83
Cc1c(C(C)NC(=O)C2CCCC2)cnn1C (stereo not given) | -10.9
Cc1cccc(NC(=O)C2CSCN2C(=O)c2cnccn2)c1C (stereo not given) | -0.691
O=C(CC1CC1)N1CCC2(COCc3cnc(N4CCOCC4)nc32)C1 (stereo not given) | -82.1
O=C(Nc1ccc2c(ccn2CCN2CCOCC2)c1)c1ccncc1 | -2.9
O=C(NCc1ccc(Br)cc1)C1(O)CCSCC1 | -3.59
Cc1c(NC(=O)NCCO)cccc1OC1CCCC1 | -2.25
Cc1cnn(C2CN(c3ccccc3S(=O)(=O)C(F)(F)F)C2)c1 | 11.5
COc1cc(CN2CCCC23CCN(c2ccccn2)CC3)ccc1F | -11.5
CCc1cc(NCCN2CCNC2=O)n2nccc2n1 | -3.04

SMILES | cytotoxicity at 10 µM [%]
CCn1ccnc1CN1CCN(C(C)C(=O)NCc2ccco2)CC1 (stereo not given) | 7.79
CC(C)C(=O)N1CCCC2(C1)CN(c1nncs1)CCO2 (stereo not given) | -104
Cc1cc(C)n(Cc2cc(C(=O)N3CCCC3c3nccs3)n[nH]2)n1 (stereo not given) | -5.08
CC(C(=O)NCc1ccc(-n2cncn2)nc1)n1ccnc1 (stereo not given) | 0.409
CS(=O)(=O)N1CC[C@H]2OCC[C@@]2(C(=O)NCCc2ccccn2)C1 | -101
Cc1ccc(SCC(=O)NS(=O)(=O)c2ccc3c(c2)OCCO3)cc1 | -22.1
COCC1CN(C(=O)Cc2ccccn2)Cc2cn(CC3CC3)nc21 (stereo not given) | -1.32
CC(C)N1CC[C@H]2[C@H](C[C@@H](Cn3cccn3)N2c2nccs2)C1 | 3.28
Cc1cc(=O)c(C(=O)Nc2cccc(CCN3CCCC3)c2)c[nH]1 | 7.49
Cc1nc(CN2C[C@@H]3OCCN(c4ncc(F)cn4)[C@@H]3C2)cs1 | -8.52
CCN(CC)C(=O)Cn1cc(-c2nc(C(C)C)no2)nn1 | 2.28
O=C1COC2(COCCN(Cc3ccsc3)C2)CN1c1ccc(F)cc1 (stereo not given) | 2.83
O=C(Nc1ccccc1Cn1cccn1)N1CCC(N2CCCC2)C1 (stereo not given) | 2.06
CCCc1cc(N2CCCC2Cn2nc(C)nc2C)n2ncnc2n1 (stereo not given) | -0.82
COc1cc(C(C)NCc2cscn2)ccc1SC(F)F (stereo not given) | 0.762
O=S(=O)(NCC(O)c1cccs1)c1ccccc1Cl (stereo not given) | -67
COCCO[C@@H]1CCN(C(=O)c2ccc(C)o2)[C@@H]1Cc1cnn(C)c1 | -12.8
Cc1c(C(=O)NC2(C#N)CCSC2)nnn1-c1ccccc1Cl (stereo not given) | -5.34
Cc1ncc(S(C)(=O)=O)c(N2Cc3ccccc3C2)n1 | -18.3
COc1ccc(CCNC(=O)C(C)Nc2cc(C)ccc2C)cc1 (stereo not given) | -5.71
CCc1nc(CN(C)CC(=O)NC(C)C)cs1 | 1.48
O=C(c1cc2c([nH]c1=O)CCC2)N1CCCC1c1ccccc1 (stereo not given) | -5.76

SMILES | cytotoxicity at 10 µM [%]
CN(C)CCNC(=O)c1cc2n(n1)CCN(C(=O)CC(C)(C)C)C2 | -1.85
COc1ccc(S(=O)(=O)NCc2cccnc2N(C)C)cc1 | 5.32
CCc1cc(C(=O)N2CCC(c3cc4ncccc4cn3)CC2)no1 | -14.4
Cn1cccc1C1CCCN1Cc1noc(C(C)(C)C)n1 (stereo not given) | -4.4
COc1cc(C)cc(C(C(=O)O)N2CCN(C3CCCC3)CC2)c1OC (stereo not given) | -4.27
Cc1oc(C)c(C(=O)NS(=O)(=O)c2ccc3c(c2)OCCCO3)c1C | 6.08
Cc1nnc(NCCC(=O)NCc2ccccc2)c(C#N)c1C | -3.57
COc1ccccc1CN(C)Cc1ccnc(C2CCCO2)n1 (stereo not given) | 4.65
CCCn1ncc(C(=O)N(C)Cc2n[nH]c3c2CCC3)c1C | 0.213
Cc1cc(C(F)(F)F)cc(=O)n1CCCn1cnnn1 | 1.16
COc1ccc(OCc2cc(C(=O)N3CCOCC3)n[nH]2)c(Cl)c1 | -3.66
Cc1cc(C(=O)NC(C)Cc2ccc(N(C)C)cc2)n(C)n1 (stereo not given) | 1.19
CCOCC1CC2(CCN(C(=O)CC3=CCCCC3)CC2)CO1 (stereo not given) | -3.95
CC(=O)Nc1ccc(CNc2cccc(OCCF)c2)cc1 | -5.35
Cn1ccnc1CN(CCO)C(=O)c1cc2ccccc2o1 | 3.42
CCC(NC(=O)C1CCN(S(C)(=O)=O)CC1)c1ccc(OC)c(C)c1 (stereo not given) | -10
Cc1ncc2c(n1)CCCC2NC(=O)c1ccccc1Cn1cncn1 (stereo not given) | -24.4
Cc1nn(CC(=O)N2CCN(Cc3cccnc3)CC2)c(C)c1Cl | 0.612
Cc1nc(CN2C(=O)CC3(CCN(C(N)=O)CC3)c3ccccc32)cs1 | -1.4
CC(C)[C@H]1COC(=O)N1Cc1nncn1C(C)C | -9.17
CN(C)CC(=O)N1CCC2(CC1)CN(Cc1ccccc1)C2 | 5.03
CN(Cc1cccnc1)[C@@H]1CN(C(=O)CC2CC2)[C@@H]2CCCO[C@H]12 | 7.86
